Assay results from publication PMC3287054 (Bioorganic & medicinal chemistry letters, 2011).
Values after ≈ are worked out from the molar mass of the structure shown.

How the values were obtained:
[1] = system: C. albicans clinical isolate CaCi-2; experiment: CaCi-2 growth inhibition in the presence of fluconazole; format: cell-based, Candida albicans
In short: (§1)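 Candida albicans clinical isolates were incubated with test compound and a fixed 8 μg/mL fluconazole at 37 °C for 48 h. Growth inhibition was read by Alamar blue fluorometry. Values are the average of at least three runs.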

[2] = system: C. albicans clinical isolate CaCi-8; experiment: CaCi-8 growth inhibition in the presence of fluconazole; format: cell-based, Candida albicans; conditions: at approximately 1 μM, with fluconazole
In short: as §1

CaCi-2 [3] = experiment: CaCi-2 growth inhibition in the absence of fluconazole; format: cell-based, Candida albicans
murine 3T3 fibroblasts = experiment: Mammalian fibroblast toxicity counterscreen; format: cell-based
[4] = system: Hsp90-dependent signaling pathway; experiment: Yeast reporter assay, Hsp90-dependent signaling; format: cell-based; conditions: Saccharomyces cerevisiae, read-out: IC50 Hsp90-dependent signaling pathway
[5] = system: calcineurin-dependent signaling pathway; experiment: Yeast reporter assay, calcineurin-dependent signaling; format: cell-based; conditions: Saccharomyces cerevisiae, read-out: IC50 calcineurin-dependent signaling pathway
Aqueous = format: physicochemical; conditions: aqueous / PBS solution, in words
CaCi-2 [6] = experiment: Fluconazole MIC determination, CaCi-2; format: cell-based; conditions: Candida albicans, read-out: MIC for CaCi-2
CaCi-8 = experiment: Fluconazole MIC determination, CaCi-8; format: cell-based; conditions: Candida albicans, read-out: MIC for CaCi-8

For O=C(c1ccc(Cl)cc1)N1CCN(c2ccnc3cc(Cl)ccc23)CC1 [Compound 1], the “Growth inhibition of CaCi-2” value ([1]; at approximately 1 μM, with fluconazole) was 97–100%, the “Growth inhibition of CaCi-8” value [2] was 97–100% and the “Effect on CaCi-2 in the absence of fluconazole” value (CaCi-2 [3]) was “no discernible effect”. For the same compound, the “Concentration up to which murine 3T3 fibroblasts showed no response” value (murine 3T3 fibroblasts) was > 26 µM, the IC50 [4] was > 26 µM and the IC50 [5] was > 26 µM. For the same compound, the Solubility (Aqueous) was “poor aqueous solubility”.
COC1=C2C[C@@H](C)C[C@H](OC)[C@H](O)[C@@H](C)/C=C(\C)[C@H](OC(N)=O)[C@@H](OC)/C=C\C=C(/C)C(=O)NC(=CC1=O)C2=O [Geldanamycin] showed an inhibition at 10 µM ([1]; Candida albicans, read-out: Growth inhibition (control)) of 100%.
With OC(Cn1cncn1)(Cn1cncn1)c1ccc(F)cc1F [fluconazole] the inhibition at 8 µg/mL ([1]; Candida albicans, read-out: Baseline growth inhibition in CaCi-2) was 60 to 80%, the MIC (CaCi-2 [6]) was 2 µg/mL (≈ 6.53 µM) and the MIC (CaCi-8) was 8 µg/mL (≈ 26.1 µM).
